# Experimental data taken from the RNAGym collection of RNA variant scans (doi:10.1126/science.aae0568).
# Variants at the floor of the assay were thinned out.
# B1: tRNA (parent)
# chain: GUUCCGUUGGCGUAAUGGUAACGCGUCUCCCUCCUAAGGAGAAGACUGCGGGUUCGAGUCCCGUACGGAACG
# Variants of: B1
# Test: yeast fitness relative to wild type (ratio to wild type); higher = fitter; tRNA-Arg(CCU), competitive growth, 37 C, YPD
# Method in brief: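 Changes in genotype frequencies gave Darwinian fitness relative to wild type. Frequencies were read by 100-nucleotide paired-end sequencing of gene amplicons before and after pooled Saccharomyces cerevisiae strains, carrying tRNA-Arg(CCU) gene variants at the native locus, were competed in YPD at 37°C for 24 hours in six replicates. A genotype was kept only with ≥ 100 starting reads, and estimates < 0.5 were set to 0.5.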
row,Variant,yeast fitness
1,GUUACGUUGGCGUAAUGGUAAUGCGUUUCCCUCCUAAGGAGAAGACUGCGGGUUCGAGUCCCGUACGGAACG [C4A C22U C27U],≤ 0.5
2,GUUACGUUGGCGUAAUGGUAACGGGUCUCCCUCCUAAGGAUAAGACUGCGGGUUCGAGUCCCGUACGGAACG [C4A C24G G41U],≤ 0.5
3,GUUACGUUGGCGUAAUGGUAACGCGUCUGCCUCCUAAGGAGAAGACUGCGGGUUCGAGUCCCGUACGCAACG [C4A C29G G68C],≤ 0.5
4,GUUACGUUGGCGUAAUGGUAACGCGUCUGCCUCCUUAGGAGAAGACUGCGGGCUCGAGUCCCGUACGGAACG [C4A C29G A36U U53C],≤ 0.5
5,GUUACGUUGGCGUAAUGGUAACGGGUCUCCCUCCUAAGGAGAAGACUGCGGGUUCGAGUCCUGUACGGCACG [C4A C24G C62U A69C],0.567
6,GUUACGUUGGCGUAAUGGUAACGCGUCUGCAUCCUAAGGAGAAGACUGCGGGUUCGAGUCCCGUACAGAACG [C4A C29G C31A G67A],≤ 0.5
7,GUUACGUUGGCGUAAUGGUAACGGGUCUCCCUCCUAAGGAGAACACUGCGGGUUCGAGUCCCGUACGGAACG [C4A C24G G44C],≤ 0.5
8,GUUACGUUGGCGUAAUGGUAACGCGUCUGCCUCCUUAGGAGAAGACUGCGGGUUCGAGUCCCGUGUGGAACG [C4A C29G A36U A65G C66U],≤ 0.5
9,GUUACGUUGGCGUAAUGGUAACGCGUCUGCCUCCUAAGGAGAAGACUGCGGGUUCGGGACCCGUACGUAGCG [C4A C29G A57G U59A G68U A70G],0.571
10,GUUACGUUGGCGUAAUGGUAACGCGUGUCCCCCCUGAGGAGAAGACUGCGGGUUCGGAUCCUGUACGGAUCG [C4A C27G U32C A36G A57G G58A C62U A70U],≤ 0.5
11,GUUACGUUGGCGUAAUGGUAACGAGUCUCCCUCCUAAGGAGAAGACUGCGGGUUCGAGUCCCGUACGGAACG [C4A C24A],0.595
12,GUUACGUUGGUGUAAUGGUAACGCGUCUCCCUCCUAAGGGGAAGACUGCGGGUUCGAGUCCCGUACGGAACG [C4A C11U A40G],≤ 0.5
13,GUUACGUUGGCGUAAUGGUAACGCGUGUCCCUCCUACGGAGAAGUCCGCGGGUUCGAGUCCCGUACGGAACG [C4A C27G A37C A45U U47C],≤ 0.5
14,GUUACGUUGGCGUAAUGGUAAGGCGUCUCCCUGCUAAGGAGAAGACUGCGGGUGCGAGUCCCGUACGGAACG [C4A C22G C33G U54G],≤ 0.5
15,GUUACGUUGGCGUAAUGGUAACGCGUAUCCCUCCUAAAGAGAAGACUGCGGGUUCGAGUCCAGUACGGAACG [C4A C27A G38A C62A],≤ 0.5
16,GUUACGUUGGCGUAAUGGUAACGCGUCUUCCUCCUAAGGAGAAGACUGCGGCUUCGAGUCCCGUACGGAACG [C4A C29U G52C],≤ 0.5
17,GUUACGUUGGCGUAAUGGUAACGCGUUGCCCUGCUGAGGAGAAGACUGCGGGUUCGAGUCCCGUAUGGAACG [C4A C27U U28G C33G A36G C66U],0.542
18,GUUACGUUGGCGUAAUGGUAACGCGUUUCCCCCCUAAGGAGAAGACUCCGGGUUCGAGUCCCGUACGGAACG [C4A C27U U32C G48C],≤ 0.5
19,GUUACGUUGGCGUAAUGGUAAGGCGUCUCCCUCCUAAGGAGAAGACUGAGGGUUUGAGUCCCGUAAGGCACG [C4A C22G C49A C55U C66A A69C],≤ 0.5

row,Variant,yeast fitness
1,GUUACGUUGGCGUAAUGGUAAUGAGUCUACCUCCUCAGGAGAAGACUGCGGAAUCGAGUCCCGUACGGAACG [C4A C22U C24A C29A A36C G52A U53A],≤ 0.5
2,GUUACGUUGGCGUAAUGGUAACGCGUCUACCUCAUAAGGAGAAGACUGCGGGUUCGAGUCCUGUACGGAACG [C4A C29A C34A C62U],≤ 0.5
3,GUUACGUUGGCGUAAUGGUAACGCGUCUGCCUCCUAAGGAGAAGACGGCGGGUUCGAGGCCCGUACGGAACG [C4A C29G U47G U59G],≤ 0.5
4,GUUACGUUGGCGUAAUGGUAACGCGUCUGCCUCCUAAGGAGAAGACUGCGGGUUCGGGACCCGUACGGUACG [C4A C29G A57G U59A A69U],≤ 0.5
5,GUUACGUUGGCGUAAUGGUAACGCGUCUUCCUCCUAAGGAGAAGACUGCGGGUUCGAGUCCCGUGCGGAACG [C4A C29U A65G],≤ 0.5
6,GUUACGUUGGCGUAAUGGUAACGCGUCUGCCUCCUAACGAGAAGACUGCGGGUUCGAGUCCCGUACGGAACG [C4A C29G G38C],≤ 0.5
7,GUUACGUUGGCGUAAUGGUAAGGCGUCUUCCUCCUAAGGAGAAGACUGCGGGUUCGAGUCCCGUACGCAACG [C4A C22G C29U G68C],≤ 0.5
8,GUUACGUUGGUGUAAUGGUAACGCGUCUCCGUCCUAAGGAGAAGACUGCGGGCGCGAGUCCCGUACGGAACG [C4A C11U C31G U53C U54G],≤ 0.5
9,GUUACGUUGGCGUAAUGGUAACGUGUCUUCCCCCUAAGGAGAAGACUGCGGGUCCGAGUCCCGUACGGAACG [C4A C24U C29U U32C U54C],≤ 0.5
10,GUUACGUUGGCGUAAUGGUAACGCGUCUCACUCCUACGGAGAAGACUGCGGGUUCGAAUCCCGUACGGAUCG [C4A C30A A37C G58A A70U],≤ 0.5
11,GUUACGUUGGUGUAAUGGUAACGCGUCUCCCUCCUAAGGAGAAGACUGCGGGUUCGCGUCCCGUACGGAACG [C4A C11U A57C],≤ 0.5
12,GUUACGUUGGCGUAAUGGUAACGCGUUUCCCUCCUAAGGAGAAGACUGCGGGUUCGAGUCCCGUACGGAACG [C4A C27U],0.901
13,GUUACGUUGGCGUAAUGGUAACGCGUAUCCCUCCUAAGGAGAAGACUGCGGGUUCGAGUCCCGUACGGAACG [C4A C27A],0.798
14,GUUACGUUGGCGUAAUGGUAACGCGUGUCCCUCCUAAGGAGAAGACUGCGGGUUCGAGUCCCGUACGGAACG [C4A C27G],0.674
15,GUUACGUUGGCGUAAUGGUAACGCGUCUUCUUCCUAAGGAGAAGACUGCGGGUGCGAGUCCCGUUCAGAACG [C4A C29U C31U U54G A65U G67A],≤ 0.5
16,GUUACGUUGGCGUAAUGGUAACGUGUCUCCCUCCUAAGGAGAAGACUGCGGGUUAGAGUCCCGUCCGGAACG [C4A C24U C55A A65C],≤ 0.5
17,GUUACGUUGGCGUAAUGGUAAGGCGUCUCUCUCCUAAGGGGAAGCCUGCGGGUUCGAGUCCCGUACGGAACG [C4A C22G C30U A40G A45C],≤ 0.5
18,GUUACGUUGGUGUAAUGGUAACGCGUCUCCCUCCUAAGCAGAAGCCUGCGGGUUCGAGUCCCGUACGGAACG [C4A C11U G39C A45C],≤ 0.5
